Active and inactive are the calls of the source.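 How the source made its calls, unless noted: active means mean duplicate potentiation above the buffer control mean plus 5 SD of buffer wells; inactive means the rest.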

Test [1] in a line: nonspecific flux increase, KCNQ1-free cells – parental CHO cells, counter-screen for KCNQ1 potentiator project (AID 493006;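 active means duplicate-averaged activation above buffer control mean plus 5 SD of those controls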). The settings on record: parental CHO-K1 cells, FluxOR thallium flux, at 10 µM; hits give high values. A digest of the protocol:
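Test system: parental CHO-K1 cells, FluxOR dye-loaded / Probe or stimulus: potassium plus thallium depolarizing stimulus, 5x stock 12.5 mM K2SO4, Tl2SO4 / Timing: overnight 37 °C plating, 90 min dye, 20 min dark compound / Measured by: kinetic thallium-flux fluorescence / Read-out: max-minus-min fluorescence over baseline, percent of buffer-to-R-L3 span / Benchmarks: buffer and R-L3 controls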

Test [2] concerns the target Potassium voltage-gated channel subfamily KQT member 1 (Homo sapiens) (UniProt P51787). In words: enhancement of KCNQ1 channel thallium flux – FluxOR thallium flux, CHO cells, duplicates, confirmation (AID 493007;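 active means potentiation averaged over duplicate wells exceeding buffer-only control mean by more than 3 SD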;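 on outcome: cells depolarized by a potassium plus thallium sulfate stimulus after compound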;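 on potentiation: 0% = buffer-only wells and 100% = R-L3 activator control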). The note with it: KCNQ1 cell line, FluxOR thallium flux fluorescence, at 10 µM; hits give high values, % of reference activator effect, buffer zero. A digest of the protocol:
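Assay system: CHO cells carrying KCNQ1 | Controls: Buffer and R-L3 controls | Schedule: FluxOR dye loading 90 min, compound exposure 20 min, room temperature | Read-out: Baseline-normalized fluorescence change, percent of buffer-to-R-L3 range | Replicates: Each compound tested in duplicate | Technique: Kinetic thallium influx fluorescence with FluxOR dye, 10 s baseline, 110 s post-stimulus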

Test [3] concerns the target Potassium voltage-gated channel subfamily KQT member 2 (Rattus norvegicus) (UniProt O88943). In words: KCNQ2 thallium flux enhancement – KCNQ2-CHO-K1 cells, selectivity assay for KCNQ1 potentiator project (AID 493009).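 Further: assay conditions were tuned for KCNQ1 rather than KCNQ2 modulators; signal is max minus min fluorescence divided by baseline after thallium stimulus.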 The note with it: FluxOR thallium flux fluorescence, at 10 µM; hits give high values, scaled: buffer 0, activator control 100.
Test [4] deals with Potassium voltage-gated channel subfamily KQT member 1 (Homo sapiens) (UniProt P51787). In words: KCNQ1 activators by electrophysiology – IonWorks patch clamp, KCNQ1-CHO cells, orthogonal assay for KCNQ1 potentiator project, confirmation (AID 493184;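 active means current rise at least 3 SD above the untreated control mean in each of two repeat wells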). The settings on record: automated patch clamp current, at 10 µM; hits give high values. In short, it runs like this:
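Material: KCNQ1-expressing CHO cells; doses: 10 µM final, single point; probe or stimulus: voltage step from -90 mV holding to +40 mV, 2,000 ms; signal: automated voltage clamp, amphotericin B perforated patch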
For orientation: The patch-clamp technique gives a direct electrical read-out from membranes.

Sequence of Potassium voltage-gated channel subfamily KQT member 1 (Homo sapiens) (P51787 whole entry, looked up): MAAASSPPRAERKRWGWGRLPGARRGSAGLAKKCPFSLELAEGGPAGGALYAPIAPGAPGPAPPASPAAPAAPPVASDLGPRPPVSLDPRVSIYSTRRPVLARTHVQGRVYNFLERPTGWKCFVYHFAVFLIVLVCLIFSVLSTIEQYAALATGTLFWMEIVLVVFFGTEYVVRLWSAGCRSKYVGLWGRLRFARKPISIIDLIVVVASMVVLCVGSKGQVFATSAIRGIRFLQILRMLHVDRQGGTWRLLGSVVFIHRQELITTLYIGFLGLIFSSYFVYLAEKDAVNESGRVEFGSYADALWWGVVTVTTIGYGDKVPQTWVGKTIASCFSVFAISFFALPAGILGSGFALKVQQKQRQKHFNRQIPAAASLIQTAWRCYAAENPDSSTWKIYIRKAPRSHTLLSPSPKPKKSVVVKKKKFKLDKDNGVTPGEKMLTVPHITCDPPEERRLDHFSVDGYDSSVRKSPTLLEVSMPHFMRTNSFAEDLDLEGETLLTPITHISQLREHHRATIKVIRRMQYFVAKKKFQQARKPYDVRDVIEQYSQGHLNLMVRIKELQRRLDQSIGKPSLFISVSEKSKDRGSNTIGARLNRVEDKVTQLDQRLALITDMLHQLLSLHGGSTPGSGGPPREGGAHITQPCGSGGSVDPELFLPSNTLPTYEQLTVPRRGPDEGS
Sequence of Potassium voltage-gated channel subfamily KQT member 2 (Rattus norvegicus) (O88943 whole entry, looked up): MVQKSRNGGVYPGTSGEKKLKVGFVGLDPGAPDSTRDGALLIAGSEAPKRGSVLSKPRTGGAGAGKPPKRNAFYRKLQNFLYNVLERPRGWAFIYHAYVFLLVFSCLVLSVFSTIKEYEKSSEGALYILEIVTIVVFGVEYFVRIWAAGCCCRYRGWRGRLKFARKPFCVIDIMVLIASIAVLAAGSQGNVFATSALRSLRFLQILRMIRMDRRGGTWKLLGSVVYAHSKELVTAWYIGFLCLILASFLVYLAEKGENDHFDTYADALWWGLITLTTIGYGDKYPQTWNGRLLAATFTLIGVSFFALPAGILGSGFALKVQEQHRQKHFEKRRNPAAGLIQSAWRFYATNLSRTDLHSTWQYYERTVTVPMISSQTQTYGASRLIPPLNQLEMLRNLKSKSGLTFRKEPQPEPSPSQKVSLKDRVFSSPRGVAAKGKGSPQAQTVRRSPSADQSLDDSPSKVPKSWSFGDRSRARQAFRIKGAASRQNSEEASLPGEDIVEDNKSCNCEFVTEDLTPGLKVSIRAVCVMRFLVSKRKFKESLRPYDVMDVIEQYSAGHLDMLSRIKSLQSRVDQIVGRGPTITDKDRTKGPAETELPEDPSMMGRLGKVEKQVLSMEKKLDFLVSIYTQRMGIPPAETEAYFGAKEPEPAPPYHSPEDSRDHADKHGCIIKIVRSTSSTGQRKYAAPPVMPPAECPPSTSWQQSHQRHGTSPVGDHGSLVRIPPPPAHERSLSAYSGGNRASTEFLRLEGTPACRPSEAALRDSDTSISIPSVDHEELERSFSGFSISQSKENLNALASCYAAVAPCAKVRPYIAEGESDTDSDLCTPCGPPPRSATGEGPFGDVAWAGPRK

Take `COCCCn1c(=S)[nH]c2c(sc3ccccc32)c1=O`: the activation in test [1] is 176% (active). Further, the potentiation in test [2] was 69.5% (active); in test [3], 160% (active). Besides, the result in test [4] was inactive.
With `O=C(CSc1cccc[n+]1[O-])c1cc(Cl)ccc1Cl`, the result in test [1], in test [2], in test [3] and in test [4] was inactive.
As for `O=c1c2c(-c3ccco3)csc2nc(SCc2cn3cccnc3n2)n1-c1ccccc1`, the outcome in test [1], in test [2], in test [3] and in test [4] was inactive.
As to `CC1CCC(n2c(=S)[nH]c3ccccc3c2=O)CC1` (stereo not given), the activation in test [1] is 234% (active). In addition, the potentiation in test [2] was 70% (active); in test [3], 243% (active). For the same compound, the outcome in test [4] was inactive.
As to `Cc1ccc(CN2CCN(/N=C/C(Br)=C\c3ccccc3)CC2)cc1`, the outcome in test [1], in test [2], in test [3] and in test [4] was inactive.
On to `Oc1[nH]c2c(Cl)cc(Cl)cc2c1N=NC(=S)NCC1CCCO1` (stereo not given), for which the activation in test [1] was 346% (active). Also, the potentiation in test [2] is 277% (active); in test [3], 454% (active). In addition, the result in test [4] was inactive.
Regarding `CCOc1ccc2nc(/N=C/c3nc(-c4ccccc4)oc3O)sc2c1`, in test [1], the activation is 150% (active). Moreover, the potentiation in test [2] was 52.5% (active); in test [3], 190% (active). Further, the result in test [4] was inactive.
As to `Cc1nn(CCc2nn[nH]n2)c2nc(-c3ccc(C4CCCCC4)cc3)cc(C(F)(F)F)c12`, the activation in test [1] is 296% (active). Further, the potentiation in test [2] is 58% (active); in test [3], 182% (active). For the same compound, the result in test [4] was inactive.
Turning to `CCCCOC(=S)NC(=O)c1sc2ccccc2c1Cl`, the activation in test [1] is 448% (active). The potentiation is 206% (active) in test [2] and 365% (active) in test [3]. For the same compound, in test [4], the result was inactive.
For the compound `CN(C)CCCC1(O)c2ccccc2C=Cc2ccccc21`, the activation in test [1] is 139% (active). Moreover, in test [2], the potentiation was 29% (active). Also, the result in test [3] and in test [4] was inactive.
For `CCN(CC(=O)Nc1ccc(OC)cc1)C(=O)CSCC(=O)Nc1ccc(C)cc1`, the outcome in test [1], in test [2], in test [3] and in test [4] was inactive.
With `COc1ccc2nc(NC(=S)NC(=O)c3ccco3)sc2c1`, the result in test [1] and in test [4] was inactive. For the same compound, the values for the potentiation in test [2] and in test [3] were 42% (active) and 175% (active), respectively.
On to `Cc1sc(NC(=O)c2ccccc2)c(C(c2ccc(Cl)cc2)N2CCN(CCO)CC2)c1C` (stereo not given), for which the result in test [1], in test [2], in test [3] and in test [4] was inactive.
Turning to `COc1ccc(S(=O)(=O)Nc2cccc3ccc(O)cc23)cc1`, the outcome in test [1], in test [2], in test [3] and in test [4] was inactive.
On to `COc1ccc2oc(C(=O)OCC(=O)N3CC(C)OC(C)C3)c(C)c2c1` (stereo not given), for which the result in test [1], in test [2], in test [3] and in test [4] was inactive.
For `CCN(CC)S(=O)(=O)c1cc(OC)ccc1N=Nc1ccc(O)c2ncccc12`, the outcome in test [1] and in test [4] was inactive. In addition, the potentiation in test [2] was 37.5% (active); in test [3] it was 148% (active).
Consider `C/C(=N\NC(=O)c1cc2ccccc2cc1O)c1ccc(C)o1`, for which the activation in test [1] is 238% (active). Further, the potentiation is 114% (active) in test [2] and 264% (active) in test [3]. Moreover, in test [4], the result was inactive.
`Cc1cc(/C=N/NC(=O)CC#N)c(C)n1-c1ccc([N+](=O)[O-])cc1`: the result in test [1], in test [2], in test [3] and in test [4] was inactive.
As to `CCC(C)[C@H](N)c1nnc(SCC(=O)Nc2cccc(Cl)c2)o1` (stereo not given in full), the activation in test [1] is 210% (active). The potentiation was 39.5% (active) in test [2] and 162% (active) in test [3]. The result in test [4] was inactive.
Taken in the same sequence, the figures for `CN(C)CCCn1c(=O)n(C2CCCCC2)c(=O)c2c3c(sc21)CCCCC3` were 167% (active), 224% (active), 154% (active) and “inactive”.
Regarding `CCCCn1c(N)c(C(=S)NC(=O)CC(C)(C)C)c(=O)n(C)c1=O`, the activation in test [1] was 140% (active). The potentiation in test [2] is 37.5% (active); in test [3] it was 148% (active). Further, in test [4], the outcome was inactive.
As for `CCOC(=O)c1c(NC(=S)NCCc2ccccc2)sc2c1CC(C(C)C)OC2` (stereo not given), the result in test [1] and in test [4] was inactive. Also, the potentiation is 32% (active) in test [2] and 146% (active) in test [3].
For the compound `O=c1cc(-c2ccccc2)cc(-c2ccccc2)n1O`, in test [1], the activation is 254% (active). For the same compound, the values for the potentiation in test [2] and in test [3] were 87.5% (active) and 322% (active), respectively. Moreover, the result in test [4] was inactive.
As for `Cc1ccc(C(=O)CC(=O)COc2ccc(Cl)cc2)cc1`, the outcome in test [1] and in test [4] was inactive. Moreover, the potentiation in test [2] was 184% (active); in test [3], 252% (active).
Regarding `CC(C)C(=O)Nc1c(-c2ccccc2F)c(=O)c2ccccc2n1C`, the result in test [1], in test [2], in test [3] and in test [4] was inactive.
For the compound `COCCN1CCCC(CNCc2cn(C)nc2-c2ccc(Oc3ccccc3)cc2)C1` (stereo not given), the outcome in test [1], in test [2], in test [3] and in test [4] was inactive.
With `CCc1nnc(NC(=O)CSc2n[nH]c(-c3ccccc3O)n2)s1`, the outcome in test [1], in test [2], in test [3] and in test [4] was inactive.
Consider `CC(=O)CC1(OC(C)=O)C(=O)N(C)c2ccccc21` (stereo not given), for which the outcome in test [1], in test [2], in test [3] and in test [4] was inactive.
For the compound `O=c1c2ccc(Cl)cc2nc(-c2cccc(C(F)(F)F)c2)n1O`, the activation in test [1] is 722% (active). Also, the potentiation was 230% (active) in test [2] and 756% (active) in test [3]. Besides, in test [4], the result was inactive.
On to `O=c1[nH]cc(N=Cc2cc(Cl)cc(Cl)c2O)c(=O)[nH]1`, for which the activation in test [1] was 188% (active). For the same compound, the result in test [2], in test [3] and in test [4] was inactive.

Source of the values: PubChem BioAssay.
